Assay results as given in ChEMBL document CHEMBL1143052, “Synthesis, antimicrobial, and QSAR studies of substituted benzamides” (2007).

Columns and labels:
Bacillus subtilis = test: Antibacterial activity against Bacillus subtilis MTCC 2063 after 24 hrs; type: functional
Summary of the method: (§1)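 Serial broth dilution in double-strength nutrient broth-I.P. Bacteria were grown for 24 h at 37 °C. A DMSO stock was diluted into 1 mL broth tubes to span 5–0.156, then inoculated with a saline suspension of the organism. Tubes were incubated at 37 °C for 24 h and MIC was read. Extra dilutions of the stock then set the exact MIC.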

Escherichia coli = test: Antibacterial activity against Escherichia coli MTCC 1652 after 24 hrs; type: functional; summary of the method: as §1
Aspergillus ficuum = test: Antifungal activity against Aspergillus ficuum MTCC 8184 by serial dilution method; type: functional
Summary of the method: (§2)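 Broth serial dilution against the fungus in Sabouraud dextrose broth-I.P., run like the antibacterial assay. Compounds came from a DMSO stock, and MIC was determined.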

Aspergillus parasiticus = test: Antifungal activity against Aspergillus parasiticus MTCC 8189 by serial dilution method; type: functional; summary of the method: as §2
Staphylococcus aureus = test: Antibacterial activity against Staphylococcus aureus MTCC 2901 after 24 hrs

Row | pMIC, log(1/MIC) (Bacillus subtilis) | pMIC, log(1/MIC) (Escherichia coli) | -log(1/MIC) (Aspergillus ficuum) | -log(1/MIC) (Aspergillus parasiticus) | -log(1/MIC) (Staphylococcus aureus) | -log(1/MIC) (Escherichia coli) | SMILES
1 | 1.35 | 1.35 | 1.65 | 1.65 | 1.23 |  | O=C(Nc1ccc(O)cc1)c1c(O)ccc2ccccc12
2 | 0.98 | 1.16 | 1.58 | 1.58 | 1.28 |  | O=C(/C=C/c1ccccc1)Nc1ccc(O)cc1
3 | 0.96 | 1.12 | 1.45 | 1.2 | 1.26 |  | O=C(Nc1ccccc1O)c1ccccc1O
4 | 0.96 | 1.26 | 1.56 | 1.3 | 1.16 |  | Cc1cccc(C(=O)Nc2ccccc2O)c1
5 | 1.27 | 1.27 | 1.58 | 1.58 | 1.37 |  | O=C(Nc1ccc(O)cc1)c1cc([N+](=O)[O-])ccc1Cl
6 | 0.96 | 1.2 | 1.56 | 1.26 | 1.16 |  | Cc1ccc(C(=O)Nc2ccccc2O)cc1
7 | 1.04 | 1.2 | 1.56 | 1.26 | 1.26 |  | Cc1cccc(C(=O)Nc2ccc(O)cc2)c1
8 | 1.2 | 1.21 | 1.58 | 1.62 | 1.25 |  | O=C(Nc1ccccc1O)c1ccc2ccccc2c1O
9 | 1.25 | 1.22 | 1.57 | 1.62 | 1.32 |  | O=C(Nc1ccc(O)cc1)c1ccc2ccccc2c1O

Second part, the compound before the results:

Row | SMILES | pMIC, log(1/MIC) (Bacillus subtilis) | pMIC, log(1/MIC) (Escherichia coli) | -log(1/MIC) (Aspergillus ficuum) | -log(1/MIC) (Aspergillus parasiticus) | -log(1/MIC) (Staphylococcus aureus) | -log(1/MIC) (Escherichia coli)
10 | O=C(Nc1ccc(O)cc1)c1ccccc1Cl | 1 | 1.17 | 1.6 | 1.31 | 1.3 | 
11 | O=C(Nc1ccccc1O)c1c(O)ccc2ccccc12 | 1.35 | 1.29 | 1.65 | 1.35 | 1.23 | 
12 | O=C(Nc1ccccc1O)c1ccccc1Cl | 1 | 1.2 | 1.6 | 1.3 | 1.3 | 
13 | O=C(Nc1ccc(O)cc1)c1cc([N+](=O)[O-])cc([N+](=O)[O-])c1 | 1.38 | 1.38 | 1.69 | 1.69 | 1.38 | 
14 | O=C(Nc1ccc(O)cc1)c1ccccc1 | 0.93 | 1.23 | 1.53 | 1.24 | 1.23 | 
15 | O=C(O)c1ccccc1O [SALICYLIC ACID] |  |  | 3.1 | 3.1 |  | 
16 | O=C(Nc1ccccc1)c1ccccc1OCc1ccccc1 | 1.3 | 1.3 | 1.69 | 1.69 | 1.39 | 
17 | O=C(Nc1ccccc1O)c1cccc(Cl)c1 | 1.1 | 1.2 | 1.6 | 1.3 | 1.16 | 
18 | O=C(Nc1ccccc1O)c1ccccc1 | 0.93 | 1.23 | 1.43 | 1.23 | 1.11 | 
19 | O=C(Nc1ccccc1)c1cc([N+](=O)[O-])ccc1Cl | 1.15 | 1.2 | 1.55 | 1.42 | 1.35 | 
20 | COC(=O)c1cccc(O)c1NC(=O)c1ccccc1OCc1ccccc1 | 1.48 | 1.35 | 1.78 | 1.83 | 1.48 | 
21 | O=C(O)c1cn(C2CC2)c2cc(N3CCNCC3)c(F)cc2c1=O [CIPROFLOXACIN] | 3.33 |  |  |  | 3.33 | 3.33
22 | O=C(Nc1ccccc1)c1c(O)ccc2ccccc12 | 1.35 | 1.35 | 1.65 | 1.65 | 1.35 | 
23 | O=C(Nc1ccc(O)cc1)c1ccccc1O [OSALMID] | 0.96 | 1.2 | 1.56 | 1.26 | 1.26 | 
24 | COc1cccc(C(=O)Nc2ccc(O)cc2)c1[N+](=O)[O-] | 1.26 | 1.26 | 1.36 | 1.53 | 1.36 | 
25 | O=C(Nc1ccc(O)cc1)c1cccc(Cl)c1 | 1 | 1.17 | 1.6 | 1.3 | 1.3 | 
26 | Cc1ccc(C(=O)Nc2ccc(O)cc2)cc1 | 0.96 | 1.26 | 1.56 | 1.32 | 1.26 | 
27 | COc1cccc(C(=O)Nc2ccccc2O)c1[N+](=O)[O-] | 1.41 | 1.41 | 1.71 | 1.71 | 1.41 | 
28 | O=C(Nc1ccccc1O)c1cc([N+](=O)[O-])ccc1Cl | 1.07 | 1.2 | 1.67 | 1.52 | 1.26 | 
29 | O=C(Nc1ccccc1)c1ccc2ccccc2c1O | 1.13 | 1.17 | 1.44 | 1.3 | 1.26 | 
30 | O=C(Nc1ccccc1O)c1cc([N+](=O)[O-])cc([N+](=O)[O-])c1 | 1.38 | 1.38 | 1.58 | 1.69 | 1.38 | 
